Screens as filed in PubChem BioAssay.
Most compounds without a hit are left out; they make up all but 3.6% or so of the library.
MITF act: activators of MITF-driven TRPM1 promoter activity in SK-MEL-5 cells. SK-MEL-5 TRPM1-promoter luciferase, 24 h; % of positive control, neutral wells = 0. activation, % at 12.5 µM. 300,000 compounds, 0.75% hits;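 active means mean activation of at least 80% with every replicate also reaching 80%; inconclusive means mean reaches 80% but some replicate falls short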
SR-BI DiI-HDL act: SR-BI HDL lipid transfer activation; CHO ldlA[mSR-BI] cells, DiI-HDL uptake fluorescence, 3 h; 100 = double the neutral-control signal; activation, % at 12.5 µM; 320,000 compounds, 0.096% hits;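 active means mean replicate activation of at least 60% and every replicate at or above 60%; inconclusive means mean or all-replicate condition met, but not both; inactive means mean below 60% and not all replicates reaching 60%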
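System: CHO ldlA[mSR-BI] cells / Medium: HEPES-buffered (25 mM, pH 7.4) F12 plus 0.5% BSA / Probe or stimulus: labelled HDL, 10 µg/mL / Doses: single compound concentration, delivered by pin transfer / Schedule: 3 h, 37 °C / Measured by: DiI fluorescence, bottom read / Measure: cell-associated DiI fluorescence as measure of HDL uptake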
SR-BI HDL uptake: mouse SR-BI HDL lipid transfer inhibition; Q61009; ldlA[mSR-BI] CHO cells, DiI-HDL uptake fluorescence, 3 h; inhibition, % at 12.5 µM; 320,000 compounds, 0.96% hits;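 active means mean replicate inhibition of at least 70% and a set share of replicates each scoring 70 or more; inconclusive means meets just one of the two criteria; inactive means fails both criteria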
Target sequence (Q61009 whole entry, looked up): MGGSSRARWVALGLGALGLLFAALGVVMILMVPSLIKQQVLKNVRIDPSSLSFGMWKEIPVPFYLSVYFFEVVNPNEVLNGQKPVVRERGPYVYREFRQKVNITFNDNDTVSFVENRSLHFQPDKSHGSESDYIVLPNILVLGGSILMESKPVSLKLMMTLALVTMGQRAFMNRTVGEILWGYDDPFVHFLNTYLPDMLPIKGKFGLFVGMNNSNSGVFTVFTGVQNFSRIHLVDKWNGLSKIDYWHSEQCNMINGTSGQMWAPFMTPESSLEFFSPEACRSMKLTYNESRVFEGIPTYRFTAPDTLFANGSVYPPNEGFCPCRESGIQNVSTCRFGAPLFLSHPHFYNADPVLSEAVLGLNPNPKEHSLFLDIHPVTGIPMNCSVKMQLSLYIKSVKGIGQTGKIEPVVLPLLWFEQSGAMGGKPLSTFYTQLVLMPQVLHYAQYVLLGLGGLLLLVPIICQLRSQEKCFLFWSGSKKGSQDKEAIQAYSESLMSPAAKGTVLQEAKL
HSF1 activator: increases HSF-1 driven luciferase reporter signal | NIH3T3-HGL HSF-1 luciferase reporter, MG132, 8 h; 100% = twice DMSO control signal | activation, % at 9 µM | 300,000 compounds, 1.7% hits | AID 504408;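 active means mean replicate activation of at least 50% with a set share of replicates each reaching 50%; inconclusive means only one of those two conditions met; inactive means mean below 50% and too few replicates reaching it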
Wnt act: activates Wnt/beta-catenin signaling in a reporter cell assay. activator, plate reader. activation, % at 9.35 µM. 300,000 compounds, 1.2% hits. AID 743398; in the data active means activation above about 30%, passing the limit was not always enough; inconclusive means no clear call, values can overlap the other calls
Of the large screens only hits and unclear results are named; the others gave an inactive call.

COC(=O)[C@]12CCCCC=C1N(Cc1ccccc1)C(=O)[C@H](CC(=O)NCCc1ccccc1OC)C2	none (no result: MITF act, SR-BI DiI-HDL act, SR-BI HDL uptake, HSF1 activator)
C=CCNc1cccc2c1S(=O)(=O)N[C@@H](Cc1ccccc1)CO2	none (no result: MITF act, SR-BI DiI-HDL act, SR-BI HDL uptake, HSF1 activator)
Cc1ccsc1C(=O)OCC(=O)N(C)C1CCCCC1	Wnt act 48 (no result: HSF1 activator)
O=C(Nc1ccc(S(=O)(=O)Nc2ncccn2)cc1)c1cccc([N+](=O)[O-])c1	none (no result: MITF act, SR-BI DiI-HDL act, SR-BI HDL uptake, HSF1 activator)
CC1=C(C(=O)N2CCCCCC2)CC(CC(=O)NCCN2CCOCC2)C(=O)N1Cc1ccc(C(C)(C)C)cc1 (configuration not stated)	none (no result: MITF act, SR-BI DiI-HDL act, SR-BI HDL uptake, HSF1 activator)
COc1ccc(-c2cc(C(=O)NCC3CCCO3)on2)cc1OC (configuration not stated)	none
O=C(Nc1ccccc1C(=O)Nc1ccc(Br)cn1)c1ccccc1Cl	none (no result: HSF1 activator)
Cc1cc(CNC(=O)c2ccc3nc(Cc4ccccc4F)oc3c2)nn1C	MITF act 93.7
CCC/C=N/Nc1nc2ccccc2s1	HSF1 activator inconclusive, Wnt act 74.8
Cc1ccn2c(=O)nc(SCC(=O)c3ccc(Cl)cc3)nc2c1	none
CCOC(=O)c1ccc(S(=O)(=O)N2CCC(C(=O)O)CC2)cc1	SR-BI DiI-HDL act 69 (no result: MITF act)
O=C(N/N=C/c1ccc(O)c(O)c1)c1cc(-c2ccccc2)nc2ccccc12	none
COCCCn1cc(CN(C)C2CN(Cc3cn(CCCOC)nn3)S(=O)(=O)C2)nn1 (configuration not stated)	none (no result: MITF act, SR-BI DiI-HDL act, SR-BI HDL uptake, HSF1 activator)
Cc1cc2nc(-c3ccc(SCC(=O)Nc4ccc(S(=O)(=O)NC5CC5)cc4)nc3)[nH]c2cc1C	HSF1 activator 54
COc1ccc(C(=Cc2ccccc2[N+](=O)[O-])C(=O)O)cc1	Wnt act 49 (no result: HSF1 activator)
O=C(Nc1cccc(Cl)c1)c1cnn2cccnc12	MITF act 89 (no result: Wnt act)
O=C(Oc1ccc(/C=N/NC(=O)c2ccccc2O)cc1)c1ccccc1	none (no result: Wnt act)
CC(=O)O[C@]1(C(C)=O)CCC2C3C=C(C)C4=CC(=O)CC[C@]4(C)C3CC[C@@]21C (some centres not stated)	none
CCCOC1CCCN(C(=O)c2cc(COc3ccc(F)c(F)c3)on2)C1 (configuration not stated)	MITF act 90
COc1ccc(OCC(=O)N2CCN(S(=O)(=O)c3ccc4c(c3)OCCO4)CC2)cc1	none (no result: MITF act, SR-BI DiI-HDL act, SR-BI HDL uptake, HSF1 activator)
CSc1nsc(SCC(=O)Nc2ccc3c(c2)OCCO3)n1	HSF1 activator 54.8
Cc1ccc(C(=O)NC(=S)Nc2ccc(-c3cc4ccccc4oc3=O)cc2)c(C)c1	SR-BI HDL uptake 82
CC1(c2nnnn2-c2ccc3c(c2)OCCO3)CCC(=O)N1C1CCN(Cc2ccccc2)CC1 (configuration not stated)	none (no result: MITF act, SR-BI DiI-HDL act, SR-BI HDL uptake, HSF1 activator)
O=C(N/N=C/c1ccc(F)cc1)c1cccc(NC(=O)c2ccc(F)cc2)c1	SR-BI HDL uptake 72
N#Cc1ccc(OCc2c(-c3ccccc3)nnn2CC(=O)O)cc1	none (no result: MITF act, SR-BI DiI-HDL act, SR-BI HDL uptake, HSF1 activator)
CC(C)c1ccc(NC(=O)c2csnn2)cc1	MITF act 84
O=C(NN/C(=N/S(=O)(=O)c1ccc(Cl)cc1)c1ccccc1)c1cccc(Cl)c1	HSF1 activator 52, Wnt act 33
O=C(Nc1ccccc1)c1nnsc1S(=O)c1ccc(Cl)cc1 (configuration not stated)	HSF1 activator 156.7
CN1CCN(c2ncnc3c2ncn3[C@H]2CN(C)C[C@@H](CO)O2)CC1	none (no result: MITF act, SR-BI DiI-HDL act, SR-BI HDL uptake, HSF1 activator)
O=C(NCC(=O)N1CCCC1)NN=Cc1ccccc1O	none (no result: MITF act, SR-BI DiI-HDL act, SR-BI HDL uptake, HSF1 activator)
O=C(N/N=C/c1ccc([N+](=O)[O-])o1)c1cn(-c2ccccc2)nc1-c1ccccc1	SR-BI HDL uptake 83.7
O=C(N/N=C/c1cccc([N+](=O)[O-])c1)c1cc(-c2ccccc2)nc2ccccc12	SR-BI HDL uptake 80
Cc1nc(-c2cc(-c3ccc(Cl)cc3)no2)cs1	HSF1 activator 71, Wnt act 36
CC(=O)Nc1c([N+](=O)[O-])cc2c3c(cccc13)CC2	none (no result: MITF act, SR-BI DiI-HDL act, SR-BI HDL uptake, HSF1 activator)
COc1ccc(OCc2cc(C(=O)N3CCC(OC)CC3)no2)c2ccccc12	none
O=C(Nc1ccc([N+](=O)[O-])cc1)Nc1nc(-c2ccc(Cl)s2)cs1	SR-BI HDL uptake 84.0
Oc1ccccc1C=NCCN1CCN(CCN=Cc2ccccc2O)C1c1ccccc1O (configuration not stated)	none (no result: HSF1 activator)
CC(=O)Oc1ccc(-c2csc(Nc3ccccn3)n2)cc1	Wnt act 61 (no result: MITF act, SR-BI DiI-HDL act, SR-BI HDL uptake, HSF1 activator)
CCN(CC)S(=O)(=O)c1ccc(C)c(NC(=S)Nc2cccc(S(=O)(=O)N3CCCCCC3)c2)c1	HSF1 activator 56
Clc1ccc2nc(CSc3nc4ccccc4o3)cn2c1	HSF1 activator 100.5, Wnt act 58.5 (no result: MITF act)
Cc1cc(-c2csc(N)n2)c(C)n1-c1ccc(Cl)c(Cl)c1	SR-BI HDL uptake 70.2
OC1CCCN(c2c3c(nc4cc(-c5cccc(F)c5)nn24)CCCC3)C1 (configuration not stated)	MITF act 87
Cc1ccc2nc(N3C(=O)CNC3=S)sc2c1	none (no result: MITF act)
CC(=O)c1c(C)[nH]c(C(=O)Nc2cccc(S(=O)(=O)N3CCCC3)c2)c1C	SR-BI HDL uptake 74 (no result: HSF1 activator)
O=[N+]([O-])c1nn(-c2ccc3c(c2)OCCO3)n(O)c1=NCCCO	Wnt act 41 (no result: MITF act)
C[C@H]1CN([C@@H](C)CO)S(=O)(=O)c2ccc(-c3cncnc3)cc2O[C@H]1CN(C)C(=O)NC1CCCC1	none (no result: MITF act, SR-BI DiI-HDL act, SR-BI HDL uptake, HSF1 activator)
Cc1ccc(OCC(=O)N2CCc3ccccc3C2)cc1	none
Fc1ccc(/C=C2\CCCC3=C2Nc2ncnn2C3c2ccc(F)cc2)cc1 (configuration not stated)	HSF1 activator 98 (no result: MITF act, Wnt act)
O=C(OCC(=O)c1ccc(Br)s1)c1ccc(O)cc1	Wnt act 43 (no result: HSF1 activator)
Cc1nc(NC(=O)c2ccccc2)sc1C	HSF1 activator 58 (no result: MITF act)
CCN1CCc2nc(NC(=O)c3ccccc3)sc2C1	none (no result: Wnt act)
O=[N+]([O-])c1cccnc1N/N=C/c1ccccc1O	none
O=S(=O)(Nc1cccc2ccccc12)c1ccccc1	HSF1 activator 61 (no result: SR-BI DiI-HDL act, SR-BI HDL uptake)
COc1ccc(N=Nc2cc(C)ccc2O)cc1	HSF1 activator 59, Wnt act 54
Clc1ccc(-c2cc(CSc3ccccc3)on2)cc1	MITF act 127, HSF1 activator 66
CCn1c(O)c(C2=c3ccccc3=NC2=O)c2cc(Br)ccc21	HSF1 activator 208.7 (no result: MITF act, SR-BI DiI-HDL act, SR-BI HDL uptake)
Cc1cc(SCc2cccc([N+](=O)[O-])c2)nc(=O)[nH]1	none
COc1ccc(-c2cc(C(=O)Nc3cc(Cl)ccc3OC)no2)cc1	none
CCOC(=O)N1CCC(NC(=O)c2cc3sccc3n2CC)CC1	none
COc1cccc(CNc2ncc(Br)cc2Br)c1O	HSF1 activator 138 (no result: Wnt act)
